21 compounds from PubChem BioAssay can be followed below.

Active and inactive are the calls of the source.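 The calls were made as follows, unless noted: active = viability at or under a set limit in both replicates, limit being median viability minus 3 SD (cut at about 48% in these data, passing the limit was not always enough); inconclusive = at or under the limit in just one replicate; inactive = at or above the limit in both replicates.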

Assay [1] is described as follows: HUVEC growth inhibition – cell-based, human, primary screen (AID 575;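 active = viability at or below 30% in both replicate assays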;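 also: 100% = median of untreated cell wells with 0.1% DMSO on each plate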). The following applies: HUVEC proliferation, CellTiter-Glo luminescence, 72 h; at 10 µM; stronger effect = lower value. The gist of the method:
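System: primary human umbilical vein endothelial cells; Quantity: 1250 endothelial cells in each well; Buffer or medium: supplemented EBM, 2% fetal bovine serum; Doses: one dose, 10 µM final, 0.1% DMSO; Incubation: 72 h compound incubation; Technique: ATP-based CellTiter-Glo luminescent read; Evaluation: percent of median DMSO-control luminescence; Controls: vehicle and MePR control wells.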
Background: In ATP-based viability assays light output follows the ATP content of the culture.

A short description of assay [2]: growth inhibitors of H69AR lung tumor, primary screen, human, duplicate replicates (AID 580).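 Also: 100% = mean luminescence of untreated wells and 0% = no signal.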 The note with it: H69AR lung tumor cells viability, ATP luminescence, 72 h; at 10 µM; stronger effect = lower value.
A short description of assay [3]: reversal of MRP1-mediated doxorubicin resistance, pilot screen, H69AR cells, doxorubicin co-treatment (AID 601;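 active = viability loss from added drug above about 55%, and viability with drug at most 40%, in both replicates, limit read from the data, passing the limit was not always enough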). The following applies: CellTiter-Glo, 72 h, at 10 µM; for differential viability (reversal): stronger effect = higher value.
The nature of assay [4]: 384-well plate pilot, post-Golgi transport modulator project, inhibition of yeast transport mutant growth (AID 636; in the data active = inhibition above about 31%). The following applies: absorbance 615 nm, about 18 h, stronger effect = higher value.
Assay [5] in a line: growth suppression of yeast trafficking mutant, preliminary HTS, modulators of trafficking downstream of Golgi apparatus project, 1536-format plate, OD 615 nm (AID 637; in the data active = inhibition above about 30%). The following applies: yeast transport mutant growth, absorbance 615 nm, 18 h; stronger effect = higher value.
[6] abbreviates: H69AR cells + 2 uM doxorubicin, measured here: viability with 2 uM doxorubicin, stronger effect = lower value.
Setting [7] is: H69AR cells, compound alone cytotoxicity.

In general, viability refers to a read-out of living cells in per cent, often relative to untreated cells. By inhibition is commonly meant the drop in the measured response relative to a control, in per cent. `COc1ccc(S(=O)(=O)NC(C)C(=O)Nc2cccc(C(C)=O)c2)cc1` (configuration not stated): the viability was 114% (inactive) in assay [1], 98.1% (inactive) in assay [2], 88.9% in assay [3] (setting [6]) and 98.1% in assay [3] (setting [7]). Besides, the differential viability (reversal) in assay [3] (H69AR cells + 2 uM doxorubicin) is 9.17% (inactive). The inhibition is -4.8% (inactive) in assay [4] and 0.16% (inactive) in assay [5].
With `CC(C(N)=O)N1C(=O)C2C3C=CC(C3)C2C1=O` (configuration not stated), the viability in assay [1] is 85.1% (inactive); in assay [2] it was 106% (inactive); in assay [3] (setting [6]), 95.2%; in assay [3] (setting [7]), 106%. Moreover, in assay [3] (H69AR cells + 2 uM doxorubicin), the differential viability (reversal) is 10.4% (inactive). Besides, the values for the inhibition in assay [4] and in assay [5] were -1.6% (inactive) and -2.22% (inactive), respectively.
Regarding `CCOC(=O)N1CCN(C(=O)Nc2ccc3oc(C)nc3c2)CC1`, the viability was 98.2% (inactive) in assay [1], 93.2% (inactive) in assay [2], 94.1% in assay [3] (setting [6]) and 93.2% in assay [3] (setting [7]). In addition, in assay [3] (H69AR cells + 2 uM doxorubicin), the differential viability (reversal) was -0.96% (inactive). The inhibition in assay [4] was -2.63% (inactive); in assay [5] it was 0% (inactive).
As to `CC1=C(C(N)=O)C(c2ccc(Cl)cc2Cl)n2ncnc2N1` (configuration not stated), the viability in assay [1] is 91.8% (inactive); in assay [2] it was 101% (inactive); in assay [3] (setting [6]) it was 84.7%; in assay [3] (setting [7]) it was 101%. Besides, the differential viability (reversal) in assay [3] (H69AR cells + 2 uM doxorubicin) was 16.7% (inactive). For the same compound, the figures for the inhibition in assay [4] and in assay [5] were 0% (inactive) and 6.19% (inactive), respectively.
On to `O=C(CCN1CCOCC1)Nc1ccc2c(c1)CCC2`, for which the viability is 79.7% (inactive) in assay [1], 93.7% (inactive) in assay [2], 86.8% in assay [3] (setting [6]) and 93.7% in assay [3] (setting [7]). Also, in assay [3] (H69AR cells + 2 uM doxorubicin), the differential viability (reversal) was 6.83% (inactive). The inhibition in assay [4] was -5.26% (inactive); in assay [5] it was -4.13% (inactive).
Turning to `CCOc1ccccc1-n1c(SCC(=O)NC(C)CC)nnc1-c1ccoc1C` (configuration not stated), the viability in assay [1] was 82.5% (inactive); in assay [2], 88.7% (inactive); in assay [3] (setting [6]), 79.6%; in assay [3] (setting [7]) it was 88.7%. Moreover, the differential viability (reversal) in assay [3] (H69AR cells + 2 uM doxorubicin) was 9.12% (inactive). Further, the inhibition in assay [4] was -6% (inactive); in assay [5], -1.75% (inactive).
On to `N=c1ncn(CC(O)CN2CCOCC2)c2nc(N3CCOCC3)[nH]c12` (configuration not stated), for which the viability is 92.6% (inactive) in assay [1], 98.6% (inactive) in assay [2], 86.2% in assay [3] (setting [6]) and 98.6% in assay [3] (setting [7]). In addition, the differential viability (reversal) in assay [3] (H69AR cells + 2 uM doxorubicin) was 12.4% (inactive). Besides, the results for the inhibition in assay [4] and in assay [5] were 0.4% (inactive) and -1.9% (inactive), respectively.
Consider `CC(C)Cc1nnc(NC(=O)CCC(=O)N2CCOCC2)s1`, for which the viability in assay [1] is 91.5% (inactive); in assay [2], 96.2% (inactive); in assay [3] (setting [6]) it was 95.9%; in assay [3] (setting [7]), 96.2%. Besides, in assay [3] (H69AR cells + 2 uM doxorubicin), the differential viability (reversal) is 0.305% (inactive). The inhibition was -4.8% (inactive) in assay [4] and 0.63% (inactive) in assay [5].
As for `CCCOc1ccc(S(=O)(=O)NCCCN2CCOCC2)c2ccccc12`, the viability in assay [1] is 83.2% (inactive); in assay [2], 90% (inactive); in assay [3] (setting [6]), 82.6%; in assay [3] (setting [7]), 90%. Moreover, in assay [3] (H69AR cells + 2 uM doxorubicin), the differential viability (reversal) was 7.43% (inactive). In addition, the inhibition was -6.13% (inactive) in assay [4] and 4.6% (inactive) in assay [5].
`CCc1ncc(C(O)c2cccc(OC)c2OC)n1C` (configuration not stated): the viability in assay [1] is 101% (inactive); in assay [2], 98.7% (inactive); in assay [3] (setting [6]) it was 87.3%; in assay [3] (setting [7]) it was 98.7%. The differential viability (reversal) in assay [3] (H69AR cells + 2 uM doxorubicin) was 11.3% (inactive). In addition, the inhibition in assay [4] is -3.68% (inactive); in assay [5] it was 4.13% (inactive).
Regarding `O=C(c1noc2c1CCc1ccccc1-2)N1CCOCC1`, the viability in assay [1] is 95.6% (inactive); in assay [2] it was 96.4% (inactive); in assay [3] (setting [6]) it was 90.3%; in assay [3] (setting [7]), 96.4%. Also, the differential viability (reversal) in assay [3] (H69AR cells + 2 uM doxorubicin) was 6.12% (inactive). Besides, the figures for the inhibition in assay [4] and in assay [5] were -0.13% (inactive) and -2.86% (inactive), respectively.
For `CN(C)C(CNc1nnnn1-c1ccccc1)c1ccco1` (configuration not stated), the viability in assay [1] is 79.2% (inactive); in assay [2] it was 77.4% (inactive); in assay [3] (setting [6]), 72.4%; in assay [3] (setting [7]), 77.4%. The differential viability (reversal) in assay [3] (H69AR cells + 2 uM doxorubicin) is 5% (inactive). Moreover, the inhibition in assay [4] is -3.77% (inactive); in assay [5], 1.11% (inactive).
For the compound `CCOC(=O)c1cccc(NC(=O)CCn2nnc3ccccc32)c1`, the viability is 89.9% (inactive) in assay [1], 98.6% (inactive) in assay [2], 88.9% in assay [3] (setting [6]) and 98.6% in assay [3] (setting [7]). Besides, the differential viability (reversal) in assay [3] (H69AR cells + 2 uM doxorubicin) is 9.72% (inactive). Moreover, the inhibition in assay [4] is -2.5% (inactive); in assay [5], 0.48% (inactive).
Consider `CCOC(=O)c1ccc(NS(=O)(=O)c2ccc(SC)cc2)cc1`, for which the viability is 99% (inactive) in assay [1], 108% (inactive) in assay [2], 97.4% in assay [3] (setting [6]) and 108% in assay [3] (setting [7]). The differential viability (reversal) in assay [3] (H69AR cells + 2 uM doxorubicin) is 10.8% (inactive). For the same compound, the inhibition was -7.11% (inactive) in assay [4] and -3.81% (inactive) in assay [5].
With `COc1cc2c(cc1NCc1ccccn1)oc1ccccc12`, the viability in assay [1] is 78% (inactive); in assay [2], 83.8% (inactive); in assay [3] (setting [6]), 94.1%; in assay [3] (setting [7]) it was 83.8%. Further, the differential viability (reversal) in assay [3] (H69AR cells + 2 uM doxorubicin) was -10.3% (inactive). For the same compound, the inhibition in assay [4] is -4.13% (inactive); in assay [5], 5.08% (inactive).
Take `CCc1ccc(CCC(=O)Nc2ccc(C)c(C)c2)o1`: the viability in assay [1] was 102% (inactive); in assay [2] it was 95.1% (inactive); in assay [3] (setting [6]) it was 87.9%; in assay [3] (setting [7]), 95.1%. In assay [3] (H69AR cells + 2 uM doxorubicin), the differential viability (reversal) was 7.16% (inactive). For the same compound, the inhibition in assay [4] is -8.4% (inactive); in assay [5], -3.65% (inactive).
As for `Cc1cccc(-n2c(N)c(C(=O)N3CCN(C)CC3)sc2=S)c1`, the viability in assay [1] is 101% (inactive); in assay [2], 92.2% (inactive); in assay [3] (setting [6]), 84.2%; in assay [3] (setting [7]), 92.2%. For the same compound, the differential viability (reversal) in assay [3] (H69AR cells + 2 uM doxorubicin) was 8.09% (inactive). Besides, the inhibition in assay [4] was -0.39% (inactive); in assay [5], -7.3% (inactive).
Regarding `COc1ccc(-c2nc(C(N)=O)c3[nH]c(=O)n(-c4cccc(Cl)c4)c3n2)cc1OC`, the viability is 3.29% (active) in assay [1], 1.2% (active) in assay [2], 2.13% in assay [3] (setting [6]) and 1.2% in assay [3] (setting [7]). Besides, the differential viability (reversal) in assay [3] (H69AR cells + 2 uM doxorubicin) was -0.93% (inactive). Further, the inhibition in assay [4] was 6.23% (inactive); in assay [5], -0.33% (inactive).
For the compound `Cc1ccc(S(=O)(=O)NCCCNC(=O)N2CCOCC2)cc1`, the viability in assay [1] was 100% (inactive); in assay [2], 106% (inactive); in assay [3] (setting [6]) it was 92.4%; in assay [3] (setting [7]), 106%. For the same compound, in assay [3] (H69AR cells + 2 uM doxorubicin), the differential viability (reversal) was 13.5% (inactive). Also, the inhibition was -1.05% (inactive) in assay [4] and 3.81% (inactive) in assay [5].
On to `COc1ccc(OC)c(S(=O)(=O)NCCO)c1`, for which the viability was 87.5% (inactive) in assay [1], 95.2% (inactive) in assay [2], 80.7% in assay [3] (setting [6]) and 95.2% in assay [3] (setting [7]). In addition, the differential viability (reversal) in assay [3] (H69AR cells + 2 uM doxorubicin) is 14.5% (inactive). For the same compound, the results for the inhibition in assay [4] and in assay [5] were -2.34% (inactive) and 6.35% (inactive), respectively.
As to `CS(=O)(=O)N(CC(=O)N1CCN(c2cccc(Cl)c2)CC1)C1CCCCC1`, the viability in assay [1] was 80.6% (inactive); in assay [2], 79.6% (inactive); in assay [3] (setting [6]) it was 87.1%; in assay [3] (setting [7]), 79.6%. Further, the differential viability (reversal) in assay [3] (H69AR cells + 2 uM doxorubicin) is -7.54% (inactive). For the same compound, the inhibition in assay [4] was -4.29% (inactive); in assay [5] it was -7.78% (inactive).
